The species entered for one assay is Bos taurus. Nature of the assay: The cell lytic potency at a compound concentration of 33 uM in bovine platelets was determined. In kind it is functional. Summed up:
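Turbidimetric lysis assay in bovine platelets. ETYA, then compound or DMSO solvent, then platelet suspension and CaCl2 at 37 °C. The suspension was diluted with PBS and absorbance read at 800 nm; lysis lowers absorbance. Platelets were stored at +4 °C and used within 36 h of isolation.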

In assay [1] the test system is Cytosolic phospholipase A2 (Bos taurus). Briefly: Inhibitory activity against cPLA2 (cytosolic Phospholipase A2) by measuring the calcium ionophore A-23,187-induced arachidonic acid release from bovine platelets at a compound conc of 33 uM.
Assay [2] has as its target T1, Cytosolic phospholipase A2 (Bos taurus, UniProt A4IFJ5).
T1 sequence (A4IFJ5 whole entry): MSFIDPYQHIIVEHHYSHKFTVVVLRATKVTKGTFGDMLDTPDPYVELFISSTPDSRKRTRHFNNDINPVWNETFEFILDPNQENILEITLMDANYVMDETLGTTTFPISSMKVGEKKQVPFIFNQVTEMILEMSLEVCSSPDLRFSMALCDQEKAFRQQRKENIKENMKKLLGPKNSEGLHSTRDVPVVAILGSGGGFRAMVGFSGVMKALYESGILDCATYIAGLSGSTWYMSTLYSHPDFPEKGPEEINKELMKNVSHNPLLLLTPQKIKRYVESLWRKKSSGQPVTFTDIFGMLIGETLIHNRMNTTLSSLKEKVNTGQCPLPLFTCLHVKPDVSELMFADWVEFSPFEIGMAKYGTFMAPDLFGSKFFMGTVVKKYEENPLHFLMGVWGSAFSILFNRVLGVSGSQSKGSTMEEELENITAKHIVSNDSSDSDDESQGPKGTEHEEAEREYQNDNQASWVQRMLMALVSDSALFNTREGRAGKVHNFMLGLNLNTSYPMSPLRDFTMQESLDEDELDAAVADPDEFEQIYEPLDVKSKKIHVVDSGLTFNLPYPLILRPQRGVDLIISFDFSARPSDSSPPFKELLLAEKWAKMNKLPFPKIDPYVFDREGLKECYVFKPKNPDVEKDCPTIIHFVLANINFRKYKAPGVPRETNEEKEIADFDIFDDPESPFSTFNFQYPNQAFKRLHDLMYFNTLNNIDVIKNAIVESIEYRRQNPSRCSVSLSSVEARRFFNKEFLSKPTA
Nature of the assay: Inhibitory activity against cPLA2 (cytosolic Phospholipase A2) by measuring the calcium ionophore A-23,187-induced arachidonic acid release from bovine platelets. In kind it is functional. Summed up: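 Intact bovine platelets stimulated with calcium ionophore A23187 in the presence of ETYA, which blocks arachidonic acid metabolism. Compound or solvent control was added to ETYA, then platelet suspension and CaCl2 at 37 °C. Released arachidonic acid was measured by HPLC/UV. IC50 was read graphically as the mean of at least two independent experiments. Platelets were stored at +4 °C and used within 36 h of isolation.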

For assay [3], the system named is Cytosolic phospholipase A2 (Bos taurus). Nature of the assay: Inhibitory activity against cPLA2 (cytosolic Phospholipase A2) by measuring the calcium ionophore A-23,187-induced arachidonic acid release from bovine platelets; Not active at highest conc tested 33 uM.

For the compound `CCCCCCCC(=O)c1c(C(=O)O)n(C)c2ccccc12`, the Lysis in the assay filed under Bos taurus worked out at 0%. In assay [1], the inhibition was 30%. Besides, in assay [2], the half-inhibitory concentration (IC50) was above 33 µM.
The compound `CCCCCCCCCCCCCCCCCC(=O)c1c(C(=O)O)n(CCCCCC)c2ccccc12` displayed a Lysis in the assay listed under Bos taurus of 27%. For the same compound, in assay [2], the IC50 is 9 µM.
The compound `CCCCCCCCCCOc1ccccc1CCC(=O)c1c(C(=O)O)n(C)c2ccccc12` showed a Lysis in the assay filed under Bos taurus of 34%. Besides, the concentration for half-maximal inhibition (IC50) in assay [2] is 34 µM.
Consider `CCCCCCCCCCCCCCCCCC(=O)c1c(C(=O)O)n(CCCCCCCC)c2ccccc12`, for which the Lysis in the assay listed under Bos taurus is reported as 0%.
Regarding `CCCCCCCCCCCCCCCCCC(=O)c1c(C(=O)O)n(CCCCCCCC(=O)O)c2ccccc12`, in the assay listed under Bos taurus, the Lysis is 69%. For the same compound, in assay [2], the half-maximal inhibitory concentration (IC50) stood at 1.4 µM.
Consider `CCCCCCCCCCCC(=O)c1c(C(=O)O)n(C)c2ccc([N+](=O)[O-])cc12`, for which, in the assay filed under Bos taurus, the Lysis was found to be 10%. Further, the 50% inhibitory concentration (IC50) in assay [2] worked out at 10 µM.
In the assay listed under Bos taurus, `CCCCCCCCCCOc1ccc(CCC(=O)c2c(C(=O)O)n(C)c3ccccc23)cc1` registered a Lysis of 0%. In addition, the IC50 in assay [2] worked out at 10 µM.
Regarding `CCCCCCCCCC(=O)c1c(C(=O)O)n(C)c2ccccc12`, the Lysis in the assay filed under Bos taurus is given as 0%. For the same compound, the IC50 in assay [2] came out at 18 µM.
`CCCCCCCCCCCCCCCCCC(=O)c1c(C(=O)O)n(C)c2ccccc12` came in with a Lysis in the assay listed under Bos taurus of 0%. In addition, the IC50 in assay [2] worked out at 8 µM.
On to `CCCCCCCCCCCC(=O)c1c(C(=O)O)n(CCOc2ccc(CC(=O)O)cc2)c2ccccc12`, for which the Lysis in the assay filed under Bos taurus is 0%.
The compound `CCCCC/C=C\C/C=C\C/C=C\C/C=C\CCCC(=O)C(F)(F)F` [ARACHIDONYL TRIFLUOROMETHYLKETONE] showed a Lysis in the assay filed under Bos taurus of 31%. Moreover, the IC50 in assay [2] came out at 11 µM.
In the assay filed under Bos taurus, `CCCCCCCCCCCCOc1cccc(C(=O)c2c(C(=O)O)n(C)c3ccccc23)c1` had a Lysis of 26%. Besides, the IC50 in assay [2] turned out to be 7 µM.
Regarding `CCCCCCCCCCCCCCCCCC(=O)c1c(CC(=O)O)[nH]c2ccccc12`, in assay [3], the 50% inhibitory concentration (IC50) result is given as “Not Active”. The same compound registered a Lysis in the assay listed under Bos taurus of 0%.
On to `CCCCCCCCCCCC(=O)c1c(C(=O)O)n(CCCCCCC(=O)O)c2ccccc12`, for which the Lysis in the assay listed under Bos taurus is given as 0%. The IC50 in assay [2] came out at 3 µM.
The compound `CCCCCCCCCCCC(=O)c1c(C(=O)O)n(C)c2ccc(Cl)cc12` registered a Lysis in the assay listed under Bos taurus of 14%. In addition, the IC50 in assay [2] came to 8 µM.
`CCCCCCCCCCCCOc1ccccc1C(=O)c1c(C(=O)O)n(C)c2ccccc12`: in the assay listed under Bos taurus, the Lysis is reported as 60%.
The same measure, in the same setting: to `CCCCCCCCCCCC(=O)c1c(C(=O)O)n(CCOc2cccc(CC(=O)O)c2)c2ccccc12` belongs 0%.
Compound `CCCCCCCCCCCC(=O)c1c(C(=O)O)n(C)c2cccc(Cl)c12` displayed a Lysis in the assay listed under Bos taurus of 50%. The IC50 in assay [2] turned out to be 9 µM.
As for `CCCCCCCCCCOc1cccc(CCC(=O)c2c(C(=O)O)n(C)c3ccccc23)c1`, in the assay filed under Bos taurus, the Lysis worked out at 14%. Moreover, the IC50 in assay [2] was 11 µM.
With `CCCCCCCCCCCCCCCCCC(=O)c1c(C(=O)OCC)n(C)c2ccccc12`, the half-inhibitory concentration (IC50) entry in assay [3] was “Not Active”. Further, the Lysis in the assay listed under Bos taurus was 0%.
In the assay filed under Bos taurus, `CCCCCCCCCCCC(=O)c1c(C(=O)O)n(CCOc2cccc(C(=O)O)c2)c2ccccc12` yielded a Lysis of 0%. Further, in assay [2], the concentration for half-maximal inhibition (IC50) is 1.9 µM.
The corresponding values for `CCCCCCCCCCCCOc1ccc(C(=O)c2c(C(=O)O)n(C)c3ccccc23)cc1` are 19% and 7 µM.
The corresponding values for `CCCCCCCCCCCCCCCCCC(=O)c1c(CC(=O)O)n(C)c2ccccc12` are 0% and above 33 µM.
The corresponding values for `CCCCCCCCCCCC(=O)c1c(C(=O)O)n(CCCCCC(=O)O)c2ccccc12` are 0% and 8 µM.
Take `CCCCCCCCCCCC(=O)c1c(C(=O)O)n(Cc2ccc(/C=C/C(=O)O)cc2)c2ccccc12`: in the assay filed under Bos taurus, the Lysis was 0%. Further, in assay [2], the IC50 came to 4.1 µM.
The corresponding values for `CCCCCCCCCCCC(=O)c1c(C(=O)O)n(CCOc2ccc(C(=O)O)cc2)c2ccccc12` are 0% and 0.5 µM.
`CCCCCCCCCCCCCCCCCC(=O)c1c(C(=O)O)n(CCCCCCCCCCCC)c2ccccc12` had a Lysis in the assay filed under Bos taurus of 0%.
In the assay listed under Bos taurus, `CCCCCCCCCCCC(=O)c1c(C(=O)O)n(Cc2cccc(/C=C/C(=O)O)c2)c2ccccc12` displayed a Lysis of 0%. Besides, in assay [2], the IC50 stood at 5.3 µM.
The corresponding values for `CCCCCCCCCCCC(=O)c1c(C)c(C)n(C)c1C(=O)O` are 0% and 11 µM.
The corresponding values for `CCCCCCCCCCCC(=O)c1c(C(=O)O)n(Cc2cccc(CCC(=O)O)c2)c2ccccc12` are 0% and 4.3 µM.
`CCCCCCCCCCCC(=O)c1c(C(=O)O)n(CCCCCCCC(=O)O)c2ccccc12` came in with a Lysis in the assay listed under Bos taurus of 0%. Besides, the half-inhibitory concentration (IC50) in assay [2] was 1.6 µM.
The corresponding values for `CCCCCCCCCCCC(=O)c1c(C(=O)O)n(CCCCCCCCC(=O)O)c2ccccc12` are 0% and 1.6 µM.
In the assay listed under Bos taurus, `CCCCCCCCCCCC(=O)c1c(C(=O)O)n(C)c2cc(Cl)ccc12` yielded a Lysis of 26%. For the same compound, the IC50 in assay [2] came to 9 µM.
The corresponding values for `CCCCCCCCCCCC(=O)c1c(C(=O)O)n(C)c2ccccc12` are 0% and 8 µM.
The corresponding values for `CCCCCCCCCCCC(=O)c1c(C(=O)O)n(C)c2ccc(F)cc12` are 0% and 11 µM.
In the assay filed under Bos taurus, `CCCCCCCCCCOc1ccccc1CC(=O)c1c(C(=O)O)n(C)c2ccccc12` had a Lysis of 37%. The IC50 in assay [2] was found to be 7 µM.
The corresponding values for `CCCCCCCCCCOc1cccc(CC(=O)c2c(C(=O)O)n(C)c3ccccc23)c1` are 21% and 10 µM.
The corresponding values for `CCCCCCCCCCCC(=O)c1c(C(=O)O)n(CCCCCCCCCCC(=O)O)c2ccccc12` are 0% and 1.4 µM.
`CCCCCCCCCCCC(=O)c1c(C(=O)O)n(C)c2ccc(OC)cc12` displayed a Lysis in the assay listed under Bos taurus of 0%. Further, the IC50 in assay [2] came out at 8 µM.
In turn, `CCCCCCCCCCCCCC(=O)c1c(C(=O)O)n(C)c2ccccc12` showed a Lysis in the assay filed under Bos taurus of 0%. Also, in assay [2], the concentration for half-maximal inhibition (IC50) is 8 µM.
`CCCCCCCCCCCCCCCCCC(=O)c1c(CCC(=O)O)n(C)c2ccccc12`: in assay [3], the half-maximal inhibitory concentration (IC50) result is “Not Active”. Also, in the assay listed under Bos taurus, the Lysis stood at 0%.
Turning to `CCCCCCCCCCCCCCCCCCc1c(C(=O)O)n(C)c2ccccc12`, the IC50 entry in assay [3] was “Not Active”. Moreover, the Lysis in the assay filed under Bos taurus is listed as 0%.
On to `CCCCCCCCCCCCCCCCCC(=O)c1c(CCC(=O)O)[nH]c2ccccc12`, for which, in assay [3], the IC50 result is recorded as “Not Active”. This compound yielded a Lysis in the assay filed under Bos taurus of 0%.
In the assay listed under Bos taurus, `CCCCCCCCCCCC(=O)c1c(C(=O)O)n(C)c2ccc(O)cc12` returned a Lysis of 0%. For the same compound, the IC50 in assay [2] came to 10 µM.
The corresponding values for `CCCCCCCCCCCC(=O)c1c(C(=O)O)n(Cc2ccc(CCC(=O)O)cc2)c2ccccc12` are 0% and 4 µM.
The corresponding values for `CCCCCCCCCCCCCCCCNC(=O)C1CCCN1` (configuration not stated) are 0% and 13 µM.
Take `CCCCCCCCCCCC(=O)c1c(C(=O)O)n(CC(=O)O)c2ccccc12`: the Lysis in the assay listed under Bos taurus was 0%. The inhibition in assay [1] was 39%. Further, the IC50 in assay [2] was above 33 µM.
Take `CCCCCCCCCCCCCCCCCC(=O)c1c(C(=O)O)[nH]c2ccccc12`: the IC50 entry in assay [3] is given as “Not Active”. In addition, in the assay filed under Bos taurus, the Lysis is reported as 0%.
`CCCCCCCCCCOc1ccc(CC(=O)c2c(C(=O)O)n(C)c3ccccc23)cc1`: the Lysis in the assay filed under Bos taurus is 38%. For the same compound, in assay [2], the IC50 was determined as 7 µM.
On to `CCCCCCCCCCCCCCCCCC(=O)c1c(C(=O)O)n(CCCCCCC)c2ccccc12`, for which the Lysis in the assay filed under Bos taurus is recorded as 16%. For the same compound, the 50% inhibitory concentration (IC50) in assay [2] is above 10 µM.

Source of the values: ChEMBL document CHEMBL1130122, “Synthesis, biological evaluation, and structure-activity relationships of 3-acylindole-2-carboxylic acids as inhibitors of the cytosolic phospholipase A2” (J Med Chem, 1997).
